Assay results published in ChEMBL document CHEMBL1125111, “The synthesis and antibacterial activities of quinolones containing five- and six-membered heterocyclic substituents at the 7-position” (1990).
Values after ≈ are worked out from the molar mass of the structure shown.

Legend:
Assay type in all cases: functional
Staphylococcus aureus [1] = test: In vitro antibacterial activity against Staphylococcus aureus CMX 686B
Procedure, shortened: (§1)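 Agar dilution MIC: strains grown overnight in brain-heart infusion broth at 36 °C; test compound stock 2000 µg/mL serially diluted 2-fold into BHI agar for final 200 to 0.005 µg/mL; plates inoculated with about 10⁴ organisms, incubated 36 °C for 18 h. MIC (µg/mL) taken as lowest concentration giving no visible growth; ciprofloxacin run side by side as reference.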

Enterococcus faecium = test: In vitro antibacterial activity against Streptococcus faecium ATCC 8043; procedure, shortened: as §1
Streptococcus pyogenes = test: In vitro antibacterial activity against Streptococcus pyogenes 930; procedure, shortened: as §1
Streptococcus equinus = test: In vitro antibacterial activity against Streptococcus bovis A5169; procedure, shortened: as §1
Pseudomonas aeruginosa [2] = test: In vitro antibacterial activity against Pseudomonas aeruginosa K799/WT; procedure, shortened: as §1
Pseudomonas aeruginosa [3] = test: In vitro antibacterial activity against Pseudomonas aeruginosa 5007; procedure, shortened: as §1
Klebsiella aerogenes = test: In vitro antibacterial activity against Enterobacter aerogenes ATCC 13048; procedure, shortened: as §1
Staphylococcus aureus [4] = test: In vitro antibacterial activity against Staphylococcus aureus ATCC 6538P; procedure, shortened: as §1
[5] = system: Staphylococcus epidermidis; test: In vitro antibacterial activity against Staphylococcus epidermidis 3519; procedure, shortened: as §1
Escherichia coli = test: In vitro antibacterial activity against Escherichia coli Juhl; procedure, shortened: as §1
Klebsiella pneumoniae = test: In vitro antibacterial activity against Klebsiella pneumoniae 8045; procedure, shortened: as §1
Acinetobacter = test: In vitro antibacterial activity against Acinetobacter CMX 669; procedure, shortened: as §1
Staphylococcus aureus [6] = test: In vitro antibacterial activity against Staphylococcus aureus A5177; procedure, shortened: as §1
Staphylococcus aureus [7] = test: In vitro antibacterial activity against Staphylococcus aureus 45; procedure, shortened: as §1
Streptococcus agalactiae = test: In vitro antibacterial activity against Streptococcus agalactiae CMS 508; procedure, shortened: as §1

SMILES	MIC (Staphylococcus aureus [1])	MIC (Enterococcus faecium)	MIC (Streptococcus pyogenes)	MIC (Streptococcus equinus)	MIC (Pseudomonas aeruginosa [2])	MIC (Pseudomonas aeruginosa [3])	MIC (Klebsiella aerogenes)	MIC (Staphylococcus aureus [4])	MIC [5]	MIC (Escherichia coli)	MIC (Klebsiella pneumoniae)	MIC (Acinetobacter)	MIC (Staphylococcus aureus [6])	MIC (Staphylococcus aureus [7])	MIC (Streptococcus agalactiae)
CCn1cc(C(=O)O)c(=O)c2cc(F)c(C3=NCCCO3)cc21	50 µg/mL (≈ 157 µM)	> 100 µg/mL	> 100 µg/mL	> 100 µg/mL	> 100 µg/mL	> 100 µg/mL	> 100 µg/mL	50 µg/mL (≈ 157 µM)	> 100 µg/mL	50 µg/mL (≈ 157 µM)	25 µg/mL (≈ 78.5 µM)	> 100 µg/mL	> 100 µg/mL	> 100 µg/mL	> 100 µg/mL
CCn1cc(C(=O)O)c(=O)c2cc(F)c(-c3coc(N)n3)cc21	12.5 µg/mL (≈ 39.4 µM)	> 100 µg/mL	100 µg/mL (≈ 315 µM)	> 100 µg/mL	> 100 µg/mL	> 100 µg/mL	50 µg/mL (≈ 158 µM)	12.5 µg/mL (≈ 39.4 µM)	50 µg/mL (≈ 158 µM)	50 µg/mL (≈ 158 µM)	25 µg/mL (≈ 78.8 µM)	> 100 µg/mL	25 µg/mL (≈ 78.8 µM)	50 µg/mL (≈ 158 µM)	100 µg/mL (≈ 315 µM)
CCn1cc(C(=O)O)c(=O)c2cc(F)c(-c3coc(C)n3)cc21	0.78 µg/mL (≈ 2.47 µM)	100 µg/mL (≈ 316 µM)	100 µg/mL (≈ 316 µM)	100 µg/mL (≈ 316 µM)	50 µg/mL (≈ 158 µM)	50 µg/mL (≈ 158 µM)	50 µg/mL (≈ 158 µM)	1.56 µg/mL (≈ 4.93 µM)	3.1 µg/mL (≈ 9.8 µM)	6.2 µg/mL (≈ 19.6 µM)	3.1 µg/mL (≈ 9.8 µM)	12.5 µg/mL (≈ 39.5 µM)	3.1 µg/mL (≈ 9.8 µM)	3.1 µg/mL (≈ 9.8 µM)	50 µg/mL (≈ 158 µM)
CCn1cc(C(=O)O)c(=O)c2cc(F)c(C(=O)O)cc21	> 100 µg/mL	> 100 µg/mL	> 100 µg/mL	> 100 µg/mL	> 100 µg/mL	> 100 µg/mL	> 100 µg/mL	> 100 µg/mL	> 100 µg/mL	> 100 µg/mL	> 100 µg/mL	> 100 µg/mL	> 100 µg/mL	> 100 µg/mL	> 100 µg/mL
CCn1cc(C(=O)O)c(=O)c2cc(F)c(C(=O)NCCO)cc21	> 100 µg/mL	> 100 µg/mL	> 100 µg/mL	> 100 µg/mL	> 100 µg/mL	> 100 µg/mL	> 100 µg/mL	> 100 µg/mL	> 100 µg/mL	50 µg/mL (≈ 155 µM)	50 µg/mL (≈ 155 µM)	> 100 µg/mL	> 100 µg/mL	> 100 µg/mL	> 100 µg/mL
CCn1cc(C(=O)O)c(=O)c2cc(F)c(C3=NCCO3)cc21	12.5 µg/mL (≈ 41.1 µM)	> 100 µg/mL	> 100 µg/mL	> 100 µg/mL	> 100 µg/mL	> 100 µg/mL	12.5 µg/mL (≈ 41.1 µM)	25 µg/mL (≈ 82.2 µM)	50 µg/mL (≈ 164 µM)	12.5 µg/mL (≈ 41.1 µM)	6.2 µg/mL (≈ 20.4 µM)	50 µg/mL (≈ 164 µM)	25 µg/mL (≈ 82.2 µM)	50 µg/mL (≈ 164 µM)	> 100 µg/mL
CCn1cc(C(=O)O)c(=O)c2cc(F)c(-c3ccc(C)o3)cc21	0.78 µg/mL (≈ 2.47 µM)	> 100 µg/mL	50 µg/mL (≈ 159 µM)	> 100 µg/mL	> 100 µg/mL	> 100 µg/mL	12.5 µg/mL (≈ 39.6 µM)	1.56 µg/mL (≈ 4.95 µM)	1.56 µg/mL (≈ 4.95 µM)	12.5 µg/mL (≈ 39.6 µM)	6.2 µg/mL (≈ 19.7 µM)	25 µg/mL (≈ 79.3 µM)	1.56 µg/mL (≈ 4.95 µM)	1.56 µg/mL (≈ 4.95 µM)	50 µg/mL (≈ 159 µM)
CCn1cc(C(=O)O)c(=O)c2cc(F)c(C3=NC(C)(C)CO3)cc21	12.5 µg/mL (≈ 37.6 µM)	> 100 µg/mL	> 100 µg/mL	> 100 µg/mL	> 100 µg/mL	> 100 µg/mL	> 100 µg/mL	25 µg/mL (≈ 75.2 µM)	50 µg/mL (≈ 150 µM)	> 100 µg/mL	100 µg/mL (≈ 301 µM)	> 100 µg/mL	25 µg/mL (≈ 75.2 µM)	100 µg/mL (≈ 301 µM)	> 100 µg/mL
CCn1cc(C(=O)O)c(=O)c2cc(F)c(-c3cocn3)cc21	6.2 µg/mL (≈ 20.5 µM)	> 100 µg/mL	> 100 µg/mL	> 100 µg/mL	100 µg/mL (≈ 331 µM)	> 100 µg/mL	12.5 µg/mL (≈ 41.4 µM)	6.2 µg/mL (≈ 20.5 µM)	12.5 µg/mL (≈ 41.4 µM)	12.5 µg/mL (≈ 41.4 µM)	6.2 µg/mL (≈ 20.5 µM)	50 µg/mL (≈ 165 µM)	12.5 µg/mL (≈ 41.4 µM)	25 µg/mL (≈ 82.7 µM)	> 100 µg/mL
CCn1cc(C(=O)O)c(=O)c2cc(F)c(-c3c[nH]cn3)cc21.Cl	12.5 µg/mL	> 100 µg/mL	50 µg/mL	> 100 µg/mL	> 100 µg/mL	> 100 µg/mL	50 µg/mL	12.5 µg/mL	50 µg/mL	25 µg/mL	12.5 µg/mL	> 100 µg/mL	25 µg/mL	50 µg/mL	50 µg/mL
O=C(O)c1cn(C2CC2)c2cc(N3CCNCC3)c(F)cc2c1=O [CIPROFLOXACIN]	0.2 µg/mL (≈ 0.604 µM)	0.39 µg/mL (≈ 1.18 µM)	0.39 µg/mL (≈ 1.18 µM)	1.56 µg/mL (≈ 4.71 µM)	0.2 µg/mL (≈ 0.604 µM)	0.2 µg/mL (≈ 0.604 µM)	0.05 µg/mL (≈ 0.151 µM)	0.1 µg/mL (≈ 0.302 µM)	0.39 µg/mL (≈ 1.18 µM)	–	0.02 µg/mL (≈ 0.0604 µM)	0.78 µg/mL (≈ 2.35 µM)	0.39 µg/mL (≈ 1.18 µM)	1.56 µg/mL (≈ 4.71 µM)	0.39 µg/mL (≈ 1.18 µM)
